# Among all 1,300 compounds or so, about 40 (3%) were called active. Only a sample is shown. Potency and affinity values are given separately. Unmarked numbers belong to inactive results. The rule behind the calls is not given here.
# Experiment: growth inhibition of wild-type E. coli BW25113 pool, dose response, OD615 (AID 635)
# Conditions: pooled mutant strains; at 100 µM (top of the series)
# Outline: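 times: 20 h, 37 °C growth with compound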
row,Compound,growth inhibition
1,CC(C)C(c1nnnn1C1CCCC1)N1c2ccccc2CC1C (stereo not given),0.18%
2,Cn1c(-c2ccc3c(c2)OCO3)cnc1N,-1.76% (active)
3,CCOC(=O)c1cnc(-n2nc(C)cc2C)nc1NCc1ccccc1,0.66%
4,Cn1cccc1C(=O)Nc1nc(-c2ccccn2)cs1,1.36%
5,Cn1c(C(=O)N2CCc3ccccc3C2)cc2oc3ccccc3c21,-4.13%
6,Cc1cc(NC(=O)Cn2nnc3sc4c(c3c2=O)CCC(C(C)(C)C)C4)no1 (stereo not given),-1.22%
7,CN(C)c1nc(SCCOC(=O)Nc2ccccc2)nc(N(C)C)n1,3.85%
8,COc1cccc(-c2cc(C(=O)N3CCc4ccccc4C3)no2)c1,-1.57%
9,CCOC(=O)N1CCN(c2nc3ccccc3nc2C(C#N)S(=O)(=O)c2ccc(C)cc2)CC1 (stereo not given),-1.57%
10,CCc1nc2sc3ccccc3c(=O)c2c(=O)n1Cc1ccco1,5.6%
11,O=C(c1ccc(COc2c(F)c(F)cc(F)c2F)o1)N1CCN(c2ccc(Cl)cc2)CC1,-6.87%
12,Cn1c(CSc2nc3ccccc3s2)nc2ccccc21,-7.99%
13,c1ccc(CCN2CCN(c3ncnc4c3cnn4-c3ccccc3)CC2)cc1,6.43%
14,OC(COc1ccc(Cl)c2ccccc12)CN1CCN(c2ccccn2)CC1 (stereo not given),-3.05%
15,CC1Cc2ccccc2N1C(=O)Cn1c(=O)oc2cc(S(=O)(=O)NC3CCCC3)ccc21 (stereo not given),-2.66%
16,COc1ccc(Cn2c(=O)sc3ccccc32)cc1,2.87%
17,COc1ccc2nc(NC(=O)C3CCCN(S(=O)(=O)c4cccs4)C3)sc2c1 (stereo not given),-10.2%
18,Cc1cc(=O)[nH]c(SCC(=O)Nc2nc(-c3ccccc3)cs2)n1,4.29%
19,O=c1n(Cc2ccccc2)c2cc(Cl)cnc2n1Cc1ccccc1,-2.48%
20,CC(C)c1nc(N2CCN(C(=O)c3ccco3)CC2)c2c3c(sc2n1)CCCC3,4.77%

row,Compound,growth inhibition
1,COc1ccc(-c2[nH]ncc2Oc2ccccc2OC)c(O)c1,7.41%
2,Cc1ccccc1OCCCN1C(=O)C(=O)c2cccc(C)c21,-1.21%
3,CC1CN(c2oc(COc3ccc(Cl)cc3Cl)nc2C#N)CC(C)O1 (stereo not given),-5.37%
4,CCn1cc(C(=O)Nc2nncs2)c(=O)c2cc(F)c(N3CCN(C(=O)c4ccco4)CC3)cc21,15.6%
5,COc1ccc(-c2[nH]c(-c3cccc(OC)c3)nc2SCC(=O)NCc2ccco2)cc1,-2.87%
6,CCC(C(=O)Nc1ccccc1OC)n1c(C(=O)OC)cc2ccsc21 (stereo not given),2.88%
7,Clc1ccc(Cl)c(-c2nn3c(COc4ccccc4)nnc3s2)c1,2.46%
8,CCOc1ccc2nc(NC(=O)C(CC)Sc3nc(C)cc(=O)[nH]3)sc2c1 (stereo not given),0.31%
9,Cc1ccc(CN2CCSc3ccc(C(=O)N4CCN(c5ncccn5)CC4)cc32)cc1,-4.07%
10,CCOC(=O)C1CCN(C(c2cccnc2)c2c(NC(=O)c3ccco3)sc(C)c2C)CC1 (stereo not given),-3.15%
11,OCCn1c(-c2ccc3c(c2)OCO3)csc1=Nc1ccccc1,-0.74%
12,CCOC(=O)c1sc(NC(=O)CSc2n[nH]c(-c3ccccc3)n2)c(C#N)c1C,1.14%
13,CCc1ccccc1N(C)C(=O)CCc1nc(-c2ccc(C)cc2)no1,-3.1%
14,CC1CCCC(C)N1C(=O)CN1C(=O)C(C)(C)Oc2ccc(C(=O)NC3CCCCC3)cc21 (stereo not given),-0.3%
15,CCOC(=O)c1ccc(NC(=O)CCc2nc(-c3ccccc3Cl)no2)cc1,-0.84%
16,Cc1noc(NS(=O)(=O)c2ccc(NC(=O)COc3ccc(Cl)cc3Cl)cc2)c1C,2.59%
17,N#Cc1cn(Cc2cccc(Cl)c2)c2ccccc12,7.22%
18,O=C(Nc1nc(SCc2ccc(F)cc2)ns1)c1ccco1,8.93%
19,Cc1ccc2[nH]c(=O)c(C(c3nnnn3C3CCCC3)N(Cc3cccnc3)Cc3ccco3)cc2c1 (stereo not given),0.6%
20,Cc1ccc(SCC(=O)N(Cc2nc(-c3ccccc3)no2)C(C)C)cc1,3.99%

row,Compound,growth inhibition
1,Cc1ccc(C(c2nnnn2CCc2ccccc2)N2CCSCC2)cc1 (stereo not given),-0.97%
2,CCN(C(=O)c1ccc(C(C)(C)C)cc1)c1nnc(Cn2nnc3ccccc32)s1,2.41%
3,CCCn1nnnc1NC(=O)CSc1ccc(Cl)cc1,1.76%
4,CCOC(=O)Cc1ccc(NS(=O)(=O)c2ccc(SC)cc2)cc1,0.18%
5,CCOc1cc(S(=O)(=O)N2CCN(Cc3ccccc3)CC2)ccc1Br,-3.26%
6,COc1cc(NS(=O)(=O)c2ccc(NC(=O)COc3ccccc3Cl)cc2)nc(OC)n1,-7.59%
7,COc1cccc(NC(=O)N2CCN(c3cccc(C)c3C)CC2)c1,-2.15%
8,COC(=O)c1c(NC(=O)Cc2cccs2)sc2c1CCCC2,4.36%
9,CCCn1nnc(NC(=O)COc2ccc(C3CCCCC3)cc2)n1,6.61%
10,CCOC(=O)c1cn(CC)c2cc(N3CCSCC3)c(F)cc2c1=O,3.43%
11,COCc1nnc(NC(=O)c2ccc(S(=O)(=O)N(C)C3CCCCC3)cc2)o1,0.24%
12,O=c1c2c(nc3n1CCCCC3)-c1ccccc1CC21CCCC1,-5.17%
13,CCOc1cc(S(=O)(=O)n2cc(-c3ccc(F)cc3)c(N)n2)cc(OCC)c1OCC,-3.17%
14,CC(C)(C)C(=O)Cn1c(=N)n(Cc2ccccc2)c2ccccc21,1.48%
15,Cc1cc(C)c(C#N)c(SCC(=O)OC2CCCCC2)n1,4.58%
16,Cc1ccccc1Cn1nc(C)c(NC(=O)c2noc3c2CCc2ccccc2-3)c1C,-4.26%
17,COc1ccc(-c2csc(NCc3ccco3)n2)cc1C,-4.35%
18,CN1CCN(CC(=O)N2CCn3c4c(c5cc(C6CCCCC6)ccc53)CCCC42)CC1 (stereo not given),1.85%
19,c1ccc(-c2oc3ncnc(NCCCn4ccnc4)c3c2-c2ccccc2)cc1,13.2%
20,Cc1cccc(S(=O)(=O)Nc2nc3ccccc3nc2NCc2ccco2)c1,2.5%
